A short description of series [1]: Cytotoxicity against human SH-SY5Y cells assessed as cell viability at 1 uM after 48 hrs by MTT assay. Format: functional. As to conditions: read-out: Activity. In outline: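 SH-SY5Y cells in 24-well plates were treated 48 h with 1 μM compound. They were washed in Locke's solution (10 mM HEPES pH 7.6) and given MTT 250 μg/mL for 1 h at 37 °C. Formazan was dissolved in isopropanol/0.1 M HCl and read at 570 nm. Result is % viable cells, 8-12 determinations from 3 experiments.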

A short description of series [2]: Cytotoxicity against human SH-SY5Y cells assessed as reduction in cell viability after 48 hrs by MTT assay. Format: functional, cell-based. In a few lines: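 SH-SY5Y cells were exposed 48 h across a concentration range, then given MTT 250 μg/mL in Locke's solution for 1 h at 37 °C. Formazan was dissolved in isopropanol/0.1 M HCl and absorbance read at 570 nm. IC50 was taken from concentration-response curves; 8-12 determinations from 3 experiments.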

A short description of series [3]: Cell cycle arrest in human SH-SY5Y cells assessed as accumulation at S phase at 3 times IC50 after 16 hrs by flow cytometry (reference value: 10.6 %). The series is classed as functional, cell-based. In outline: (§1)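 SH-SY5Y neuroblastoma cells were kept in 50% DMEM/50% F-12 with 10% FBS and 2 mM L-glutamine. Cells were exposed 16 h to vehicle or compound, washed in PBS and fixed in 70% EtOH at -20 °C. They were then treated with RNAse 100 μg/mL for 1 h at 37 °C and stained with 25 μg/mL propidium iodide plus 5 mM EDTA for 30 min at 4 °C in the dark. DNA content was read by flow cytometry; 3 experiments.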

The nature of series [4]: Metabolic stability in human liver microsomes assessed as peak area after 60 mins by LC-UV analysis in presence of NADPH and GSH. Format: ADME. Conditions: read-out: Stability. In outline:
(§2)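 Human liver microsomes were incubated with compound alone, with NADPH, with NADPH+GSH (60 min; phase I), or with UDPGA (30 min; phase II). Extracts were analysed by LC-UV, and remaining substrate is reported as peak area % relative to controls without microsomes.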

A short description of series [5]: Metabolic stability in human liver microsomes assessed as peak area after 60 mins by LC-UV analysis. Format: ADME. Conditions: read-out: Stability. In outline:
as §2

The nature of series [6]: Cell cycle arrest in human SH-SY5Y cells assessed as accumulation at S phase at IC50 after 16 hrs by flow cytometry (reference value: 10.6 %). The series is classed as functional, cell-based. In outline:
as §1

Series [7] in a line: Metabolic stability in human liver microsomes assessed as peak area after 60 mins by LC-UV analysis in presence of NADPH. Format: ADME. As to conditions: read-out: Stability. In outline: as §2
The nature of series [8]: Cell cycle arrest in human SH-SY5Y cells assessed as accumulation at G0G1 phase at 3 times IC50 after 16 hrs by flow cytometry (reference value: 70.2 %). The series is classed as functional, cell-based. In a few lines: as §1
A short description of series [9]: Cell cycle arrest in human SH-SY5Y cells assessed as accumulation at G0G1 phase at IC50 after 16 hrs by flow cytometry (reference value: 70.2 %). The series is classed as functional, cell-based. In outline: as §1
Series [10] in a line: Cell cycle arrest in human SH-SY5Y cells assessed as accumulation at G2/M phase at IC50 after 16 hrs by flow cytometry (reference value: 18.5 %). Format: functional, cell-based. In a few lines:
as §1

Series [11] in a line: Metabolic stability in human liver microsomes assessed as peak area after 30 mins by LC-UV analysis in presence of NADPH and UDPGA. As to conditions: read-out: Stability. Format: ADME. In a few lines: as §2
A short description of series [12]: Cell cycle arrest in human SH-SY5Y cells assessed as accumulation at G2/M phase at 3 times IC50 after 16 hrs by flow cytometry (reference value: 18.5 %). Format: functional, cell-based. In a few lines:
as §1

In series [13] the target is T1, Tubulin (Homo sapiens) (UniProt P68371+Q9H4B7+P0DPH7+P68366+Q13509+Q71U36+P04350+Q3ZCM7+P07437+P68363+Q9BQE3+Q6PEY2+Q13885+Q9BVA1+Q9BUF5). The series is described as follows: Inhibition of tubulin polymerization in human SH-SY5Y cells at 3 times IC50 after 16 hrs by Western blot analysis. The series is classed as cell-based.
Series [14] addresses T1, Tubulin (Homo sapiens). The series is described as follows: Inhibition of tubulin polymerization in human SH-SY5Y cells at 1 to 3 times IC50 after 16 hrs by immunocytochemistry. The series is classed as cell-based.
The target in series [15] is T1, Tubulin (Homo sapiens). The series is described as follows: (§3) Inhibition of tubulin (unknown origin) polymerization by fluorescence assay. Format: protein-complex assay. In outline: (§4)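 Fluorescence-based kit assay. Tubulin was taken up in ice-cold buffer (80 mM PIPES, 2 mM MgCl2, 0.5 mM EGTA, 1 mM GTP, 20% glycerol) and added to wells containing compound or vehicle.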

The next series concerns the target Tubulin. Described as §3. The series is classed as protein-complex assay, Homo sapiens. In outline: as §4
The target of series [16] is T1, Tubulin (Homo sapiens). Put plainly: Displacement of [3H]colchicine from tubulin (unknown origin) at 1 uM after 30 mins by beta-counting. Format: protein-complex assay. In outline:
(§5)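 It was preincubated 30 min at 37 °C with test compound at 1 or 10 μM, then given 0.2 μCi [3H]colchicine for 1 h at 37 °C. Samples were stopped with ice-cold water, filtered on nitrocellulose and counted by β-counter. Results are % inhibition, ≥7 replicates from 3 experiments.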

Series [17] addresses T1, Tubulin (Homo sapiens). The series is described as follows: Displacement of [3H]colchicine from tubulin (unknown origin) at 10 uM after 30 mins by beta-counting. The series is classed as protein-complex assay. In a few lines:
as §5

Calls of active or inactive are those of the source. The calls are words filed in the database; no cut-off is given here.

As for `COc1cc2c(cc1O)C(c1cc(OC)c(OC)c(OC)c1)=NCC(=O)N2`, in [1], the viability at 1 µM came out at 64.8%. In addition, the IC50 in [2] was determined as 415 nM.

Regarding `COc1ccc(/C=C\c2cc(OC)c(OC)c(OC)c2)cc1O` [COMBRETASTATIN A4], the Activity in series [3] was determined as 11.4%; in [6], 10%; in series [8], 52.7%; in [9], 51.1%; in series [10], 38.4%; in [12] it was 35.4%. In addition, the remaining at 1 h in [4] came out at 67%; in series [5], 100%; in series [7], 75%. The viability at 1 µM in series [1] is 33.4%. The IC50 in series [2] was 2.7 nM. Further, the remaining at 0.5 h in series [11] is 39%.

For `COc1cc(C2=NCC(=O)N(C)c3c2ccc(OC)c3OC)cc(OC)c1OC`, the viability at 1 µM in series [1] stood at 76.4%.

In the case of `COc1cc2c(cc1OC)C(c1cc(OC)c(OC)c(OC)c1)=NCC(=O)N2`, the viability at 1 µM in series [1] was determined as 102%.

Turning to `COc1cc(C2=NCC(=O)Nc3c2ccc(OC)c3OC)cc(OC)c1OC`, the viability at 1 µM in series [1] was 46.8%. Moreover, the IC50 in [2] came to 90.3 nM.

With `COc1ccc2c(c1)C(c1cc(OC)c(OC)c(OC)c1)=NCC(=O)N2C`, the viability at 1 µM in [1] was determined as 44.4%. Besides, the IC50 in [2] came to 862 nM.

For the compound `COc1ccc2c(c1)NC(=O)CN=C2c1cc(OC)c(OC)c(OC)c1`, the Activity was found to be 19.3% in [3]; 2.1% in series [6]; 45.5% in series [8]; 45.5% in [9]; 34.6% in [10]; 35% in series [12]. Further, in [1], the viability at 1 µM amounted to 24.7%. Also, the inhibition entry on Tubulin (Homo sapiens) [13] and at Tubulin (Homo sapiens) [14] was “Active” in each case. For the same compound, the IC50 in series [2] worked out at 25.1 nM; against Tubulin, 9000 nM. Besides, the inhibition result on Tubulin (Homo sapiens) [15] is “Dose-dependent effect”.

Take `COc1ccc2c(c1)N(C)C(=O)CN=C2c1cc(OC)c(OC)c(OC)c1`: the viability at 1 µM in series [1] worked out at 32.9%. The IC50 in series [2] came to 280 nM.

On to `COc1ccc2c(c1O)NC(=O)CN=C2c1cc(OC)c(OC)c(OC)c1`, for which the Activity is 17.9% in series [3]; 18.9% in series [6]; 47.5% in series [8]; 48% in [9]; 33% in series [10]; 34.4% in series [12]. Also, the remaining at 1 h in series [4] was 97%; in series [5] it was 95%; in series [7], 96%. In addition, in [1], the viability at 1 µM is 27.5%. Besides, the inhibition result at Tubulin (Homo sapiens) [13] and on Tubulin (Homo sapiens) [14] was “Active” in each case. Further, the IC50 in series [2] was 3.9 nM; at Tubulin, 1300 nM. The remaining at 0.5 h in [11] was determined as 92%. Moreover, the values for the inhibition at Tubulin (Homo sapiens) [16] and at Tubulin (Homo sapiens) [17] were 48% and 80%, respectively.

Turning to `COc1cc(C2=NCC(=O)N(C)c3cc4c(cc32)OCO4)cc(OC)c1OC`, the viability at 1 µM in series [1] worked out at 46.4%.

Regarding `COc1cc2c(cc1OC)N(C)C(=O)CN=C2c1cc(OC)c(OC)c(OC)c1`, the viability at 1 µM in [1] stood at 105%.

For the compound `COc1cc(C2=NCC(=O)Nc3cc4c(cc32)OCO4)cc(OC)c1OC`, the Activity in series [3] was found to be 12.6%; in [6], 12.6%; in [8] it was 49.3%; in series [9] it was 49.1%; in series [10], 38.1%; in series [12] it was 37.7%. In [1], the viability at 1 µM is 35.1%. Also, the inhibition entry on Tubulin (Homo sapiens) [13] and at Tubulin (Homo sapiens) [14] was “Active” in each case. Further, the IC50 in series [2] was determined as 71 nM; against Tubulin, 13600 nM. On Tubulin (Homo sapiens) [15], the inhibition entry is “Dose-dependent effect”.

`COc1ccc2c(c1)C(c1cc(OC)c(OC)c(OC)c1)=NCC(=O)N2`: the viability at 1 µM in series [1] was determined as 33.9%. In [2], the IC50 was 256 nM.

As to `COc1cc(C2=NCC(=O)N3COc4c(OC)ccc2c43)cc(OC)c1OC`, the viability at 1 µM in [1] was found to be 95.2%.

(Values after ChEMBL document CHEMBL3407494, “Design, synthesis, and biological evaluation of combretabenzodiazepines: a novel class of anti-tubulin agents” (J Med Chem, 2015).)
